In brackets after ≈: the same amount, converted by molar mass. Activity calls are given as the source filed them. The rule behind the calls is not given here.
Assays:
[1] = Solubility of the compound in aqueous buffer at pH 6.5; assay type: physicochemical
Procedure, shortened: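 Solubility from crystalline solid in aqueous buffer, pH 6.5, µg/mL.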

[2] = target: Phosphatidylinositol 4,5-bisphosphate 3-kinase catalytic subunit gamma isoform (Mus musculus, UniProt Q9JHG7); assay: Inhibition of PI3Kgamma in mouse RAW264 cells assessed as decrease in AKT phosphorylation at Ser473; assay type: cell-based
Procedure, shortened: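 Mouse monocytic RAW264 cells; inhibition of AKT Ser473 phosphorylation measured; single determination (n=1).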

[3] = target: Diacylglycerol kinase gamma (Homo sapiens, UniProt P49619); assay: Inhibition of human DGKgamma (1 to 752 residues) by ADP Glo HTS assay
Diacylglycerol kinase gamma, sequence (P49619 whole entry, the tested form may be a part): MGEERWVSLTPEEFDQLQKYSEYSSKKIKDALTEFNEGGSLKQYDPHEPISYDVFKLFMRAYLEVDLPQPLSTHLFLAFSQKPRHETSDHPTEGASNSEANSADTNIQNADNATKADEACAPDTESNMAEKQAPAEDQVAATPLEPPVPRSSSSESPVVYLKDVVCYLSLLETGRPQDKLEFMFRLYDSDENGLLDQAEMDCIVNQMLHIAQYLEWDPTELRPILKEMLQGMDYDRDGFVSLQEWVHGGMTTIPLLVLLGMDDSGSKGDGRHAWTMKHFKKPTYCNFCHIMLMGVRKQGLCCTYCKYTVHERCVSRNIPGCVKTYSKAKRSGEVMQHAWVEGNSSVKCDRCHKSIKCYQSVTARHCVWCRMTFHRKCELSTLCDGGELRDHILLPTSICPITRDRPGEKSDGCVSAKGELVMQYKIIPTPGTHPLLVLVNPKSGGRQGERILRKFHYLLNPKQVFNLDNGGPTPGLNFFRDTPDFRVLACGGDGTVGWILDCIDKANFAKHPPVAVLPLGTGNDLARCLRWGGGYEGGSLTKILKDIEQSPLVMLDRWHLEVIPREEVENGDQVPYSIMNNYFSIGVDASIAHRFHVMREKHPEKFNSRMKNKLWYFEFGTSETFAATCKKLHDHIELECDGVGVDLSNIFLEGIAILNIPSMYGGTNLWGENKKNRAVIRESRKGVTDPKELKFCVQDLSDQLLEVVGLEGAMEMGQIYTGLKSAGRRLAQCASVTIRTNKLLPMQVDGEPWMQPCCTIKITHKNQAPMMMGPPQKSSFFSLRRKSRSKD
Procedure, shortened: (§1)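 Lipid kinase selectivity assessed in a 15-kinase panel (Dundee University lipid kinase panel), IC50 determined.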

[4] = Volume of distribution at steady state in mouse blood at 5 umol/kg, iv or 30 umol/kg, po; assay type: ADME, organism-based; conditions: read-out: Vdss
[5] = target: Sphingosine kinase 1 (Homo sapiens, UniProt Q9NYA1); assay: Inhibition of human SphK1 (1 to 384 residues) by […] HTS assay; procedure, shortened: as §1
[6] = target: Serine/threonine-protein kinase mTOR (Homo sapiens, UniProt P42345); assay: Inhibition of mTOR (unknown origin)
[7] = target: Phosphatidylinositol 4-kinase beta (Homo sapiens, UniProt Q9UBF8); assay: Inhibition of human PIK4Cbeta (1 to 801 residues) by ADP Glo HTS assay; procedure, shortened: as §1
[8] = test system: PC-3; assay: Antitumor activity against PTEN-deficient human PC3 cells xenografted in nude mouse assessed as tumor growth inhibition at 100 mg/kg, po bid relative to control; assay type: functional; conditions: PC-3, po, read-out: TGI
Procedure, shortened: (§2)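 Nude mice bearing PTEN-deficient PC3 prostate tumour xenografts; compound given orally twice daily (b.i.d.) at 100 or 50 mg/kg over chronic dosing; tumour growth inhibition versus control determined at end of study.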

[9] = target: Diacylglycerol kinase beta (Homo sapiens, UniProt Q9Y6T7); assay: Inhibition of human DGKbeta (1 to 804 residues) by ADP Glo HTS assay; procedure, shortened: as §1
[10] = test system: PC-3; assay: Antitumor activity against PTEN-deficient human PC3 cells xenografted in nude mouse assessed as tumor growth inhibition at 50 mg/kg, po bid relative to control; assay type: functional; conditions: PC-3, po, read-out: TGI; procedure, shortened: as §2
[11] = target: Phosphatidylinositol 4,5-bisphosphate 3-kinase catalytic subunit gamma isoform (Homo sapiens, UniProt P48736); assay: Inhibition of human PI3Kgamma (2 to 1102 residues) by ADP Glo HTS assay; procedure, shortened: as §1
Phosphatidylinositol 4,5-bisphosphate 3-kinase catalytic subunit gamma isoform (Homo sapiens, UniProt P48736), sequence (P48736 whole entry, the tested form may be a part, canonical isoform): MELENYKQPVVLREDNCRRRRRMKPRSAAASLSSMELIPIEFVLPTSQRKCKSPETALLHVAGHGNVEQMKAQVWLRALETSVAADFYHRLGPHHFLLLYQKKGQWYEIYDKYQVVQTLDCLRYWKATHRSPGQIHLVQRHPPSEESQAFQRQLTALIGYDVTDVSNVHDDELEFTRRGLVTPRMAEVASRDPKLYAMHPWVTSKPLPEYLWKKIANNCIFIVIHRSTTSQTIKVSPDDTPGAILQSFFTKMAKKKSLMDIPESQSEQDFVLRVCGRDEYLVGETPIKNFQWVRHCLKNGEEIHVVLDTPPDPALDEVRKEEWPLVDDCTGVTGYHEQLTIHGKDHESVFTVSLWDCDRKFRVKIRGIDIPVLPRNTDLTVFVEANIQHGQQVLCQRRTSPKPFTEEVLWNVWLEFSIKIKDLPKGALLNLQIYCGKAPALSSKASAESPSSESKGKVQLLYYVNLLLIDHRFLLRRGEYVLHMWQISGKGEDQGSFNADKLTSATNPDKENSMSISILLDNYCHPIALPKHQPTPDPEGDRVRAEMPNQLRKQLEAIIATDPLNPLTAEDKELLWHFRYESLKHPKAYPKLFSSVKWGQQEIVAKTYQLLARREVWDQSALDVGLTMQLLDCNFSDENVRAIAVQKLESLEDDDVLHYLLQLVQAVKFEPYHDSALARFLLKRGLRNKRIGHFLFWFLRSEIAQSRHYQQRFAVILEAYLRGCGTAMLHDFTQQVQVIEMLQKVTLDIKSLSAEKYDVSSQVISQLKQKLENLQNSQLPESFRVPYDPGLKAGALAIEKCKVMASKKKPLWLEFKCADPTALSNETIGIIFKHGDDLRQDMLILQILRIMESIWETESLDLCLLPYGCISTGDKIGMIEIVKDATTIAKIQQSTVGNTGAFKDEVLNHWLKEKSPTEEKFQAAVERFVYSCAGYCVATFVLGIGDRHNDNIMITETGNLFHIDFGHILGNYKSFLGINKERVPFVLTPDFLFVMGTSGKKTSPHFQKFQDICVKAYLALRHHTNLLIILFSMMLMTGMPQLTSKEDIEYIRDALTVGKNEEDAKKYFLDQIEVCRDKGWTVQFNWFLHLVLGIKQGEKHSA

[12] = target: Phosphatidylinositol 4,5-bisphosphate 3-kinase catalytic subunit alpha isoform (Homo sapiens, UniProt P42336, E545K); assay: Inhibition of human PI3Kalpha (2 to 1068 residues)/p85 (1 to 724 residues) E545K mutant by ADP Glo HTS assay; procedure, shortened: as §1
[13] = Clearance in dog blood at 4 umol/kg, iv or 10 umol/kg, po; assay type: ADME, organism-based, Canis lupus familiaris
[14] = Inhibition of PI3Kalpha mutant in human BT474 cells assessed as decrease in AKT phosphorylation at Thr308 after 2 hrs; assay type: cell-based; conditions: BT-474, 2 h
[15] = target: Phosphatidylinositol 4,5-bisphosphate 3-kinase catalytic subunit alpha isoform (Homo sapiens, UniProt P42336, E542K); assay: Inhibition of human PI3Kalpha (2 to 1068 residues)/p85 (1 to 724 residues) E542K mutant by ADP Glo HTS assay; procedure, shortened: as §1
Phosphatidylinositol 4,5-bisphosphate 3-kinase catalytic subunit alpha isoform (Homo sapiens, UniProt P42336, E542K), sequence (P42336 whole entry E542K, the tested form may be a part, canonical isoform): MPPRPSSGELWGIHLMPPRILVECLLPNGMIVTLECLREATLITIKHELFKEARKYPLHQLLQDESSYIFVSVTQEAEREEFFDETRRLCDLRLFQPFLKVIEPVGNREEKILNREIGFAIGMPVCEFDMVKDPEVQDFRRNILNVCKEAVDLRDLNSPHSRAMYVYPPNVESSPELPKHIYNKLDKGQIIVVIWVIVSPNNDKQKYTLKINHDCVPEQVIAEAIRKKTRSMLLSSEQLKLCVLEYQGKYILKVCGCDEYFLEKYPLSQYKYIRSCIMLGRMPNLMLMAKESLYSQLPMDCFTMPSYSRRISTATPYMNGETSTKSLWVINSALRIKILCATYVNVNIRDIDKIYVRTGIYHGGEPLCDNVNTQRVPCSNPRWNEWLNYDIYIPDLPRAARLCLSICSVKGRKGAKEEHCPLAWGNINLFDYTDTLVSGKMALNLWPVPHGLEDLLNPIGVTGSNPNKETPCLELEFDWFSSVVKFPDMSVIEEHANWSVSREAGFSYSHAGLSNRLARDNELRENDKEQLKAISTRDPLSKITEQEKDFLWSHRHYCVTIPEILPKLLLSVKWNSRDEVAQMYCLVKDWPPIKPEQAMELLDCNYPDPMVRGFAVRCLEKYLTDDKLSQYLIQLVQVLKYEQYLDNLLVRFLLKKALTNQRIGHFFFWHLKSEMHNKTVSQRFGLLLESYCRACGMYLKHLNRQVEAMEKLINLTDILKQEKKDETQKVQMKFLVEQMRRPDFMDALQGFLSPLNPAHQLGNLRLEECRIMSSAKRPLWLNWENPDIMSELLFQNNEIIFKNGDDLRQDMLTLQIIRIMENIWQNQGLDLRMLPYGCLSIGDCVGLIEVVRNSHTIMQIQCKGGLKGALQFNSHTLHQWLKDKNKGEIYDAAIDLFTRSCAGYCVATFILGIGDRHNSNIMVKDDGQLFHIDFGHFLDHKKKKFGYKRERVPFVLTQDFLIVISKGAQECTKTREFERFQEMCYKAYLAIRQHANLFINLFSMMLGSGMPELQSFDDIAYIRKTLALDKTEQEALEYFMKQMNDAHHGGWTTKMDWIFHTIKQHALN

[16] = Oral bioavailability in mouse blood at 30 umol/kg; assay type: ADME, organism-based
[17] = target: Choline kinase alpha (Homo sapiens, UniProt P35790); assay: Inhibition of human CHKalpha (1 to 457 residues) by ADP Glo HTS assay; procedure, shortened: as §1
Choline kinase alpha, sequence (P35790 whole entry, the tested form may be a part): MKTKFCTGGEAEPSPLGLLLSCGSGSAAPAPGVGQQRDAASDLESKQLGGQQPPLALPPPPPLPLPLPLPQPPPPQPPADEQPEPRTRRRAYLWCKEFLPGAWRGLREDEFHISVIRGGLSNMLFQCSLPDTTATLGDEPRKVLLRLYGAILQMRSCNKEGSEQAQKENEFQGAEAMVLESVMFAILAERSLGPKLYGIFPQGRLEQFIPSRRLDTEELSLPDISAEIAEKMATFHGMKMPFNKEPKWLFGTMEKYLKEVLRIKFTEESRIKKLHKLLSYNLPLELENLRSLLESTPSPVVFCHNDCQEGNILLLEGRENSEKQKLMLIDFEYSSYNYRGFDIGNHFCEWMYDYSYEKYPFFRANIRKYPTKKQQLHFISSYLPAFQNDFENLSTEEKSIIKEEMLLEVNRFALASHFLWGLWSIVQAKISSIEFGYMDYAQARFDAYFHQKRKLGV

[18] = target: MAP kinase-interacting serine/threonine-protein kinase 1 (Homo sapiens) (UniProt Q9BUB5); assay: Inhibition of human MNK1 (2 to 424 residues) at 1 uM after 5 mins in presence of [33P]ATP by filter binding assay relative to control
MAP kinase-interacting serine/threonine-protein kinase 1 (Homo sapiens), sequence (Q9BUB5 whole entry, looked up, the tested form may be a part): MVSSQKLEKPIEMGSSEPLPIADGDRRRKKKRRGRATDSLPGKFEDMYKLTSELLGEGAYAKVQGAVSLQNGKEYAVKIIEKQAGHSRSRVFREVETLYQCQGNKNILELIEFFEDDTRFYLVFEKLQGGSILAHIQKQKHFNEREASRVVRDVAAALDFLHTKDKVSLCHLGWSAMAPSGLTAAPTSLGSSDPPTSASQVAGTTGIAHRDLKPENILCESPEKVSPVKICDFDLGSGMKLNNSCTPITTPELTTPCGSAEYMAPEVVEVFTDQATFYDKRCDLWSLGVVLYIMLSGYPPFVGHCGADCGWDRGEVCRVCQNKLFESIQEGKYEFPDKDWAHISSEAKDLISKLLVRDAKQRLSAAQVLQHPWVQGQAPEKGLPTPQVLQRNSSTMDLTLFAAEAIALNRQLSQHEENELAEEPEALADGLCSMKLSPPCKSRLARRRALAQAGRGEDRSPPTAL

[19] = target: Phosphatidylinositol 5-phosphate 4-kinase type-2 alpha (Homo sapiens, UniProt P48426); assay: Inhibition of human PIP5K2alpha (1 to 406 residues) by ADP Glo HTS assay; procedure, shortened: as §1
Phosphatidylinositol 5-phosphate 4-kinase type-2 alpha, sequence (P48426 whole entry, the tested form may be a part): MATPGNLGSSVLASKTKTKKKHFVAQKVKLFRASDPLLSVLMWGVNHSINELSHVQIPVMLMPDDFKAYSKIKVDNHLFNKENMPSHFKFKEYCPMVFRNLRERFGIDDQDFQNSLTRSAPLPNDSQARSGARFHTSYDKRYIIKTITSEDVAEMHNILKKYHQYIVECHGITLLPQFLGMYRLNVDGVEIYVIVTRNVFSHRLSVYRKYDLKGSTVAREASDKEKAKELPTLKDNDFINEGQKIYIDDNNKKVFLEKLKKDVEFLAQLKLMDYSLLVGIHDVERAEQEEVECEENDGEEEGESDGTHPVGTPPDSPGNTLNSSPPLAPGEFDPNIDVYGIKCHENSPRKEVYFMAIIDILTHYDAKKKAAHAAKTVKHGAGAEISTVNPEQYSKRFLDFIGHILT

[20] = target: Sphingosine kinase 2 (Homo sapiens, UniProt Q9NRA0); assay: Inhibition of human SPHK 2 (1 to 654 residues) by ADP Glo HTS assay; procedure, shortened: as §1
Sphingosine kinase 2, sequence (Q9NRA0 whole entry, the tested form may be a part): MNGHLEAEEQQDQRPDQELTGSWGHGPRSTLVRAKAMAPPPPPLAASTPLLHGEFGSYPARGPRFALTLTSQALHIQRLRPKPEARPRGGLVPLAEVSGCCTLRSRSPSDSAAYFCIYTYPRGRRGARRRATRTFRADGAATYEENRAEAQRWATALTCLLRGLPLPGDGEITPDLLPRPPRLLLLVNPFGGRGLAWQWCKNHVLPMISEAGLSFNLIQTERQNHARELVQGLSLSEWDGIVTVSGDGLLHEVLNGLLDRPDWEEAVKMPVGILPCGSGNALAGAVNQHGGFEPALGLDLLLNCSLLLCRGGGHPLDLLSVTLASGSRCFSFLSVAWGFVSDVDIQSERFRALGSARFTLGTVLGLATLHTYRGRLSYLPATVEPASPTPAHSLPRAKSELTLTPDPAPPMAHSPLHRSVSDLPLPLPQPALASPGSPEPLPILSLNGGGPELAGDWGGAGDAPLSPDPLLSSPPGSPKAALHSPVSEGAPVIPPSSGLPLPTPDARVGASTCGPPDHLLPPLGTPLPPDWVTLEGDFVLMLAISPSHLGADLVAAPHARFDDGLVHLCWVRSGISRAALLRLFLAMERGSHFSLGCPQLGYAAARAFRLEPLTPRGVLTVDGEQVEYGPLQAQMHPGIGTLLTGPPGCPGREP

[21] = target: Phosphatidylinositol 3-kinase regulatory subunit alpha (Homo sapiens, UniProt P27986); assay: Inhibition of human PI3K p85alpha (1 to 724 residues) by ADP Glo HTS assay; procedure, shortened: as §1
[22] = test system: Mus musculus; assay: In vivo inhibition of AKT phosphorylation at Ser473 in nude mouse xenografted with PTEN-deficient human PC3 cells at 30 mg/kg, po administered as single dose measured after 30 mins to 8 hrs; assay type: functional, organism-based
Procedure, shortened: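 Single oral dose (100 or 30 mg/kg) to nude mice carrying PTEN-deficient PC3 prostate xenografts; tumour AKT Ser473 phosphorylation measured at 30 min, 2 h and 8 h, with free plasma concentration determined at same time points.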

[23] = Intrinsic clearance in mouse hepatocytes assessed per million cells; assay type: ADME, cell-based, Hepatocyte; conditions: read-out: CLH
Procedure, shortened: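 Intrinsic clearance measured in mouse or dog hepatocytes, expressed as CL_int in […].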

[24] = Fraction unbound in dog plasma; assay type: ADME, cell-free, Canis lupus familiaris
Procedure, shortened: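 Plasma protein binding in mouse, dog or human plasma, reported as fraction unbound (%).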

[25] = target: Cytochrome P450 2D6 (Homo sapiens, UniProt P10635); assay: Inhibition of CYP2D6 (unknown origin); assay type: ADME

Structure (SMILES): O=C(c1cc([C@H]2CCCN2c2cc(F)cc(F)c2)c2oc(N3CCOCC3)cc(=O)c2c1)N1CCOCC1
- solubility [1]: 230 µg/mL (≈ 438 µM)
- IC50 [2]: 1.5 µM
- IC50 [3]: > 50 µM
- Vd [4]: 1 L/kg
- IC50 [5]: 29 µM
- IC50 [6]: 42 µM
- IC50 [7]: > 50 µM
- inhibition in vivo at 100 mg/kg [8]: 83%
- IC50 [9]: > 50 µM
- inhibition in vivo at 50 mg/kg [10]: 71%
- IC50 [11]: > 50 µM
- IC50 [12]: > 50 µM
- clearance [13]: 23 mL/min/kg
- IC50 [14]: 0.14 µM
- IC50 [15]: > 50 µM
- bioavailability [16]: 26%
- IC50 [17]: > 50 µM
- inhibition [18]: 36%
- IC50 [19]: > 50 µM
- IC50 [20]: > 50 µM
- IC50 [21]: > 50 µM
- inhibition [22]: Active
- hepatocyte CLint [23]: 68 µL/min/1e6 cells
- fraction unbound [24]: 0.28
- IC50 [25]: > 30 µM

Source: ChEMBL document CHEMBL4014298, “Discovery of a series of 8-(1-phenylpyrrolidin-2-yl)-6-carboxamide-2-morpholino-4H-chromen-4-one as PI3Kβ/δ inhibitors for the treatment of PTEN-deficient tumours” (Bioorg Med Chem Lett, 2017)
